ChEMBL document CHEMBL4028851, “Discovery of Potent Small-Molecule Inhibitors of Ubiquitin-Conjugating Enzyme UbcH5c from α-Santonin Derivatives” (J Med Chem, 2017)
Calls of active or inactive are those of the source. The calls are words filed in the database; no cut-off is given here.

Experiments:
[1] = target: Ubiquitin-conjugating enzyme E2 D3 (Mus musculus) (UniProt P61079); assay: Inhibition of UbcH5c in mouse b.End3 cells assessed as decrease in TNF-alpha-mediated p65 phosphorylation preincubated for 2 hrs followed by TNF-alpha stimulation for 20 mins by Western blot analysis; type: cell-based
Method in brief: (§1)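 bEnd.3 cells (DMEM, 10% FBS) were pretreated with compound at 2.5, 5 or 10 µM for 2 h, then stimulated with 20 ng/mL TNF-α (15 min in the methods, 20 min in the legend). Lysates were run on 10% SDS-PAGE and immunoblotted for phospho-IκBα, IκBα, phospho-p65 and p65, with GAPDH as loading control.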

[2] = system: Rattus norvegicus; assay: Antiarthritic activity in Wistar rat Freund's adjuvant-induced arthritis model assessed as reduction in arthritis index score at 5 to 20 mg/kg, po qd administered on day 10 to 20 postimmunization measured every 2 to 3 days during compound dosing; type: functional, organism-based
Method in brief: (§2)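 Adjuvant arthritis was induced by intradermal CFA (0.1 mL) into the base of the left hind paw (day 0), with a boost 10 days later. Rats were dosed orally once daily at 5 or 20 mg/kg from day 10 to day 20, with 10 rats per group. Vehicle controls received 0.3% sodium carboxymethylcellulose. Two blinded observers scored the animals every 2 or 3 days. Data are mean ± S.E.M.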

[3] = Half life in Sprague-Dawley rat at 5 mg/kg, po via gavage by LC-MS/MS analysis; type: ADME, organism-based; conditions: in vivo
Method in brief: (§3)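 Male Sprague-Dawley rats (about 200‒220 g; n = 6) were fasted overnight and gavaged with 5 mg/kg as a suspension in 0.5% methylcellulose. Blood was taken from the orbital artery at 0.083–24 h into heparin tubes. Plasma was quantified by LC/MS/MS (ESI, MRM), with noncompartmental analysis. Bioavailability was referenced to a 1 mg/kg iv dose. Values are mean ± SD.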

[4] = AUC (0 to infinity) in Sprague-Dawley rat at 5 mg/kg, po via gavage by LC-MS/MS analysis; type: ADME, organism-based; set-up: dose 5 mg/kg, time infinity, route oral; conditions: in vivo
Method in brief: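 Male Sprague-Dawley rats (about 200‒220 g), n = 6, fasted overnight; single oral gavage at 5 mg/kg as a suspension in 0.5% methylcellulose. Blood was drawn from the orbital artery into heparin tubes at 0.083–24 h. Plasma was analysed by LC/MS/MS (ESI, MRM). AUC(0-∞) came from noncompartmental analysis, reported as mean ± SD of six rats.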

[5] = target: T1, Ubiquitin-conjugating enzyme E2 H (Homo sapiens) (UniProt P62256); assay: Inhibition of UbcH2 (unknown origin) at 2.5 to 10 uM preincubated for 15 mins followed by E1, Ub and ATP addition measured after 40 mins by Western blot analysis
T1 sequence (whole entry): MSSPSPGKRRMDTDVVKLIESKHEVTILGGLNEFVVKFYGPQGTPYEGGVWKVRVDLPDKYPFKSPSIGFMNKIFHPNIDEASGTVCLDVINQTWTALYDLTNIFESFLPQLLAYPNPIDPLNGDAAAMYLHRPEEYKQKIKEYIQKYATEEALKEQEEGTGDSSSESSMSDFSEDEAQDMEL

[6] = Volume of distribution at steady state in Sprague-Dawley rat at 1 mg/kg, iv by LC-MS/MS analysis; type: ADME, organism-based; conditions: in vivo, read-out: Vdss
Method in brief: (§4)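 Male Sprague-Dawley rats (about 200‒220 g; n = 6) were fasted overnight and given a single 1 mg/kg iv dose in DMSO:castor oil:saline (3:3:94). Blood was sampled from the orbital artery into heparin tubes. Plasma was analysed by LC/MS/MS (ESI, MRM), and parameters came from noncompartmental analysis. Values are mean ± SD.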

[7] = target: Ubiquitin-conjugating enzyme E2 D3 (Mus musculus) (UniProt P61079); assay: Inhibition of UbcH5c in mouse b.End3 cells assessed as decrease in TNF-alpha-mediated IkB-alpha phosphorylation at 10 uM preincubated for 2 hrs followed by TNF-alpha stimulation for 20 mins by Western blot analysis; type: cell-based; method in brief: as §1
[8] = target: Ubiquitin-conjugating enzyme E2 D2 (Homo sapiens) (UniProt P62837); assay: Inhibition of UbcH5b (unknown origin) at 2.5 to 10 uM preincubated for 15 mins followed by E1, Ub and ATP addition measured after 40 mins by Western blot analysis
[9] = target: Ubiquitin-conjugating enzyme E2 L3 (Homo sapiens) (UniProt P68036); assay: Inhibition of UbcH7 (unknown origin) at 2.5 to 10 uM preincubated for 15 mins followed by E1, Ub and ATP addition measured after 40 mins by Western blot analysis
[10] = target: Ubiquitin-conjugating enzyme E2 D3 (Mus musculus) (UniProt P61079); assay: Inhibition of UbcH5c in mouse b.End3 cells assessed as decrease in TNF-alpha-mediated IkB-alpha degradation preincubated for 2 hrs followed by TNF-alpha stimulation for 20 mins by Western blot analysis; type: cell-based; method in brief: as §1
[11] = target: T2, Ubiquitin-conjugating enzyme E2 C (Homo sapiens) (UniProt O00762); assay: Inhibition of UbcH10 (unknown origin) at 2.5 to 10 uM preincubated for 15 mins followed by E1, Ub and ATP addition measured after 40 mins by Western blot analysis
T2 sequence (whole entry): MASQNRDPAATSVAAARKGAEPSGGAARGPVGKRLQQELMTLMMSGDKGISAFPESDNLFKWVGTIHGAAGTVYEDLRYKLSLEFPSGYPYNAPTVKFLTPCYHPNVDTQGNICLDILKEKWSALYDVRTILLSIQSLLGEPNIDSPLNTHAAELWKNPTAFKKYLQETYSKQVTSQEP

[12] = system: Rattus norvegicus; assay: Antiarthritic activity in Wistar rat Freund's adjuvant-induced arthritis model assessed as protection against body weight loss at 5 to 20 mg/kg, po qd administered on day 10 to 20 postimmunization measured every 2 to 3 days during compound dosing; type: functional, organism-based; method in brief: as §2
[13] = Binding affinity to IYHPNINSNGSICLDILR assessed as covalent adduct formation with Cys85 residues after 1 hr by LC/MS/MS analysis
[14] = Oral bioavailability in Sprague-Dawley rat at 5 mg/kg via gavage by LC-MS/MS analysis; type: ADME, organism-based; conditions: in vivo; method in brief: as §3
[15] = Clearance in Sprague-Dawley rat at 1 mg/kg, iv by LC-MS/MS analysis; type: ADME, organism-based; conditions: in vivo; method in brief: as §4
[16] = Cmax in Sprague-Dawley rat at 5 mg/kg, po via gavage by LC-MS/MS analysis; type: ADME, organism-based; set-up: dose 5 mg/kg, route oral; conditions: in vivo; method in brief: as §3
[17] = target: Ubiquitin-conjugating enzyme E2 D3 (Mus musculus) (UniProt P61079); assay: Inhibition of UbcH5c in mouse b.End3 cells assessed as decrease in TNF-alpha-mediated IkB-alpha phosphorylation preincubated for 2 hrs followed by TNF-alpha stimulation for 20 mins by Western blot analysis; type: cell-based; method in brief: as §1
[18] = target: T3, Ubiquitin-conjugating enzyme E2 K (Homo sapiens) (UniProt P61086); assay: Inhibition of E2-25K (unknown origin) at 2.5 to 10 uM preincubated for 15 mins followed by E1, Ub and ATP addition measured after 40 mins by Western blot analysis
T3 sequence (whole entry): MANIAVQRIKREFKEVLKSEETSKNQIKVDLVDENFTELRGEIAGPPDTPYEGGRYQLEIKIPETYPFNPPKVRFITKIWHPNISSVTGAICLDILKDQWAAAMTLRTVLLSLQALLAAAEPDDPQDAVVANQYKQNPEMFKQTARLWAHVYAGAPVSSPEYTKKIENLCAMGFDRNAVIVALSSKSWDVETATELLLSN

[19] = Half life in Sprague-Dawley rat at 1 mg/kg, iv by LC-MS/MS analysis; type: ADME, organism-based; conditions: in vivo; method in brief: as §4

Ubiquitin-conjugating enzyme E2 D3 (Mus musculus), sequence (P61079 whole entry, looked up): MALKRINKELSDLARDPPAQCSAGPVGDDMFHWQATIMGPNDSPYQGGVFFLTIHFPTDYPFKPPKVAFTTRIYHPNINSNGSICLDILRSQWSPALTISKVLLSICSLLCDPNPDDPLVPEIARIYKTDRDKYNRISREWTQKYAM
Ubiquitin-conjugating enzyme E2 L3 (Homo sapiens), sequence (P68036 whole entry): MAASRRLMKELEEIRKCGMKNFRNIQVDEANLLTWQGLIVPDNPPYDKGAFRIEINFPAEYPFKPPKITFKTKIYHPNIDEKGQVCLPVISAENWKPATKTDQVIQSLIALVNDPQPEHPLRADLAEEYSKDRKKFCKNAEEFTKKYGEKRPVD
Ubiquitin-conjugating enzyme E2 D2 (Homo sapiens), sequence (P62837 whole entry, looked up): as the sequence (P61079 whole entry, looked up) above, with N7H, S11N, D132E, S138A counted along it

inhibition [1]: Dose-dependent effect | half-life [3]: 2.86 h | AUC(0-inf) [4]: 314 ng·h/mL | inhibition [5]: inactive | Vd [6]: 6.26 L/kg | inhibition [7]: Active | inhibition [8]: Active | inhibition [9]: Active | inhibition [10]: Dose-dependent effect | inhibition [11]: Active | Activity [13]: Active | bioavailability [14]: 16.8% | clearance [15]: 41.3 mL/min/kg | Cmax [16]: 42.2 ng/mL | inhibition [17]: Dose-dependent effect | inhibition [18]: inactive | half-life [19]: 1.76 h
Structure (SMILES): C=C1C(=O)O[C@H]2c3c(C)c(OCc4ccccc4Br)cc(C)c3CC[C@@H]12
Activity [2]: Active | Activity [12]: inactive
